Experimental data gathered from unrelated publications.
Target: Glycogen synthase kinase-3 alpha (GSK3A, Homo sapiens, UniProt P49840)

CN(CCCC(F)(F)F)c1nccc(-c2cnn3ncccc23)n1 — remaining binding (binding; 1 µM): 100%
CN1CCN(c2cnc3c(C4CCN(C(=O)c5ccc(OC(F)(F)F)cc5N)CC4)ncnc3c2)CC1 — remaining binding (cell-free assay, competition with immobilised ligand; 1 µM): 100%
O=C(c1ccc(Nc2nccc(-c3cc4ccccc4s3)n2)cc1)N1CCC(N2CCCC2)CC1 — remaining binding (binding, competition with immobilised ligand; 1 µM): 82%
N[C@H]1CCN(c2nccc(-c3cnn4ncccc34)n2)C1 — remaining binding (binding; 1 µM): 86%
O=C(Nc1cccnn1)N1CCC(=Cc2cccc(Oc3ccc(C(F)(F)F)cn3)c2)CC1 — remaining binding (cell-free assay, competition with immobilised ligand; 1 µM): 100%
F[C@@H]1CCN(c2nccc(-c3cnn4ncccc34)n2)C1 — remaining binding (binding; 1 µM): 100%
COc1cnc(Nc2cccc(S(N)(=O)=O)c2)nc1N1CCN(c2ccccc2)C(=O)C1 — remaining binding (binding, competition with immobilised ligand; 1 µM): 90%
O=C(NCc1ncc(C(F)(F)F)cc1Cl)c1ccc2c(c1)C1(CCS(=O)(=O)CC1)[C@H](C1CC1)N2S(=O)(=O)c1ccc(F)cc1 — remaining binding (cell-free assay, competition with immobilised ligand; 1 µM): 100%
O=C(c1ccc(Nc2ncc(Cl)c(-c3cc4ccccc4s3)n2)cc1)N1CCC(N2CCCC2)CC1 — remaining binding (binding, competition with immobilised ligand; 1 µM): 11%
Cc1nc(C2CCN(C(=O)c3ccc(OC(F)(F)F)cc3N)CC2)c2ncc(N3CCN(C)CC3)cc2n1 — remaining binding (cell-free assay, competition with immobilised ligand; 1 µM): 85%
O=C(NCCCN1CCOCC1)c1ccc(Nc2nccc(-c3cc4ccccc4s3)n2)cc1 — remaining binding (binding, competition with immobilised ligand; 1 µM): 92%
C[C@H](NC(=O)c1cnc2n1[C@](C)(Cc1ccc(C#N)cc1)C(=O)N2c1cc(Cl)c(F)c(Cl)c1)C(=O)NC1(c2ccccn2)CC1 — remaining binding (cell-free assay, competition with immobilised ligand; 1 µM): 100%
C[C@H]1CCN(c2nccc(-c3cnn4ncccc34)n2)C1 — remaining binding (binding; 1 µM): 85%
O=C(NCC1CCOCC1)c1n[nH]cc1NC(=O)c1c(F)cccc1F — remaining binding (binding, competition with immobilised ligand; 1 µM): 0%
CCN1CCN(Cc2ccc(C(=O)Nc3ccc(C)c(Oc4ccc5c(c4)CC(=O)N5)c3)cc2C(F)(F)F)CC1 — remaining binding (binding, competition with immobilised ligand; 1 µM): 100%
c1cncc(-c2cccc(Nc3nccc(NC4CCCCC4)n3)c2)c1 — remaining binding (binding, competition with immobilised ligand; 10 µM): 65%
C=CC(=O)N1CCC(C(=O)NCC(=O)N2CCN(c3nc(-c4cnc(N)nc4C(F)F)nc(N4CCOCC4)n3)CC2)CC1 — remaining binding (binding, competition with immobilised ligand; 1 µM): 92%
CN(C)c1ncc(F)c(-c2cnn3ncccc23)n1 — remaining binding (binding; 1 µM): 82%
COc1ncc2cc3ccccc3nc2c1C#N — remaining binding (cell-free assay, competition with immobilised ligand; 5 µM): 94%
Cn1nc(C(=O)NCc2ccc(C(=O)O)cc2)cc1-c1ccc2[nH]ccc2c1 — remaining binding (cell-free assay, competition with immobilised ligand; 0.1 µM): 61%
CNC(=O)[C@@H]1CC[C@@H](n2c(-c3ccc4cnccc4c3)nc3ccc(C(=O)NCc4cccc(C(N)=O)c4)cc32)C1 — remaining binding (binding, competition with immobilised ligand; 1 µM): 85%
